Each structure is given as a SMILES string. Calls of active or inactive are those of the source. No cut-off for these calls is given here.

Experiment [1] has as its system Human immunodeficiency virus 1. Nature of the experiment: Antiviral activity against HIV1 NL43 in HeLa H1-JC.37 cells after 2 hrs by focal infectivity assay. The class given is functional, organism-based. Put shortly: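 NL4-3 stock (10^5 FFU/ml) was preincubated with drug (0–30 µM) for 2 h at 37°C, then diluted 400-fold in DMEM/0.1% FBS so drug fell below inhibitory levels. The mixture was added to HeLa H1-JC.37 cells for 2 h adsorption. FBS was raised to 10% and cells were incubated 4 days. Focus immunostaining followed, with five replicate wells per concentration.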

In experiment [2] the test system is Human immunodeficiency virus 1. Nature of the experiment: Antiviral activity against HIV1 NL43 in PBMCs after 2 hrs by p24 antigen capture ELISA. The class given is functional, organism-based. Summed up: (§1)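 NL4-3 was preincubated with drug for 2 h at 37°C and diluted 400-fold in medium with 0.1% FBS. It was added to CEMx174 (5 x 10^4/well), PHA-stimulated PBMCs (1 x 10^4/well) or HeLa H1-JC.37 cells (4.5 x 10^4/well) for 2 h. Cells were washed twice by centrifugation, resuspended in 10% FBS, and cultured 4 days at 37°C. Supernatant p24 was measured by antigen-capture ELISA.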

Experiment [3] relates to Human immunodeficiency virus 1. The experiment in a line: Antiviral activity against HIV1 NL43 in CEMx174 cells after 2 hrs by p24 antigen capture ELISA. The class given is functional, organism-based. Summed up: as §1
For experiment [4], the system named is Human immunodeficiency virus 1. Nature of the experiment: Antiviral activity against HIV1 NL43 in HeLa H1-JC.37 cells after 2 hrs by p24 antigen capture ELISA. The class given is functional, organism-based. Put shortly:
as §1

Experiment [5] relates to Human immunodeficiency virus 1. Nature of the experiment: Antiviral activity against HIV1 NL43 in HeLa H1-JC.37 cells pretreated for 2 hrs before viral challenge by FIA. The class given is functional, organism-based. Put shortly:
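HeLa H1-JC.37 cells (4.5 x 10^3/well, seeded overnight) were exposed to drug in DMEM/0.1% FBS for 2 h, then washed twice. They were infected with 20–60 FFU NL4-3 for 2 h. Volume was brought to 200 µl at 10% FBS and cells were incubated 4 days at 37°C. Readout was focus counting. A control arm added drug together with virus.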

For experiment [6], the system named is Human immunodeficiency virus 1. The experiment in a line: Binding affinity to HIV1 ogp140 by SPR competition study in presence of gp41 MAb 5F3. Summed up: (§2)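 SPR was run at 25°C in HBS-P (pH 7.4). MAbs (10 µg/ml) were captured on immobilized goat anti-human Ig. 50 nM oligomeric gp140 was preincubated 30 min with 0, 1, 5 or 10 µM drug, then injected 1 min at 20 µl/min with 2 min dissociation. Surfaces were regenerated with 146 mM H3PO4. Responses were double-referenced and normalized to MAb capture level.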

In experiment [7] the test system is Human immunodeficiency virus 1. Nature of the experiment: Binding affinity to HIV1 ogp140 by SPR competition study in presence of gp41 MAb F240. Summed up: as §2
In experiment [8] the test system is Human immunodeficiency virus 1. Nature of the experiment: Antiviral activity against B clade R5 tropic HIV1 BaL in HeLa H1-JC.37 cells by focal infectivity assay. Conditions: Human immunodeficiency virus 1, BaL. The class given is functional, organism-based. Put shortly: (§3)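 HeLa H1-JC.37 cells were seeded at 4.5 x 10^3/well and grown overnight at 37°C. Drug was added in DMEM/0.1% FBS for 1 h. Cells then adsorbed 20–60 FFU of virus with drug for 1–2 h. FBS was raised to 10% with drug held constant, then cells were incubated 4 days. Foci were immunostained and counted as % of no-drug control. EC50 came from a regression line; ≥5 wells, ≥3 experiments.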

For experiment [9], the system named is Human immunodeficiency virus 1. The experiment in a line: Antiviral activity against B clade X4 tropic HIV1 HXBc2 in HeLa H1-JC.37 cells by focal infectivity assay. The class given is functional, organism-based. The conditions noted are these: Human immunodeficiency virus 1, HXBc2, HeLa. Put shortly: as §3
Experiment [10] relates to Human immunodeficiency virus 1. Nature of the experiment: Antiviral activity against B clade X4 R5 tropic HIV1 89.6 in HeLa H1-JC.37 cells by focal infectivity assay. The class given is functional, organism-based. Conditions: Human immunodeficiency virus 1, 89.6, HeLa. Summed up:
as §3

The test system of experiment [11] is Human immunodeficiency virus 1. Nature of the experiment: Antiviral activity against A clade R5 tropic HIV1 92RW016 in HeLa H1-JC.37 cells by focal infectivity assay. The class given is functional, organism-based. The conditions noted are these: Human immunodeficiency virus 1, 92RW016, HeLa. Summed up: as §3
In experiment [12] the test system is Human immunodeficiency virus 1. The experiment in a line: Antiviral activity against B clade R5 tropic HIV1 SF162 in HeLa H1-JC.37 cells by focal infectivity assay. The class given is functional, organism-based. The conditions noted are these: Human immunodeficiency virus 1, SF162, HeLa. Summed up: as §3
The subject of experiment [13] is Human immunodeficiency virus 1. The experiment in a line: Antiviral activity against B clade X4 R5 tropic HIV1 92HT593 in HeLa H1-JC.37 cells by focal infectivity assay. The class given is functional, organism-based. The conditions noted are these: Human immunodeficiency virus 1, 92HT593, HeLa. Put shortly:
as §3

The test system of experiment [14] is Human immunodeficiency virus 1. The experiment in a line: Antiviral activity against B clade R5 tropic HIV1 92TH014 in HeLa H1-JC.37 cells by focal infectivity assay. The class given is functional, organism-based. The conditions noted are these: Human immunodeficiency virus 1, 92TH014, HeLa; in the assay text read “dual tropic” for “R5 tropic”. Put shortly:
as §3

The subject of experiment [15] is Human immunodeficiency virus 1. The experiment in a line: Antiviral activity against C clade R5 tropic HIV1 97ZA009 in HeLa H1-JC.37 cells by focal infectivity assay. The conditions noted are these: Human immunodeficiency virus 1, 97ZA009, HeLa. The class given is functional, organism-based. Put shortly: as §3
Experiment [16] has as its system Human immunodeficiency virus 1. The experiment in a line: Antiviral activity against C clade R5 tropic HIV1 98TZ013 in HeLa H1-JC.37 cells by focal infectivity assay. The class given is functional, organism-based. The conditions noted are these: Human immunodeficiency virus 1, 98TZ013, HeLa. Summed up: as §3
The test system of experiment [17] is Human immunodeficiency virus 1. Nature of the experiment: Antiviral activity against E clade R5 tropic HIV1 93TH078 in HeLa H1-JC.37 cells by focal infectivity assay. The class given is functional, organism-based. Conditions: Human immunodeficiency virus 1, 93TH078, HeLa. Put shortly: as §3
Experiment [18] is described as follows: Cytotoxicity against human HeLa H1-JC.37 cells. The class given is cell-based.
Experiment [19] has as its system Human immunodeficiency virus 1. Nature of the experiment: Antiviral activity against B clade X4 tropic HIV1 NL43 in HeLa H1-JC.37 cells by focal infectivity assay. The class given is functional, organism-based. The conditions noted are these: Human immunodeficiency virus 1, NL43, HeLa. Put shortly:
as §3

For experiment [20], the system named is Simian immunodeficiency virus. Nature of the experiment: Antiviral activity against R5 tropic SIV mac239 in HeLa H1-JC.37 cells by focal infectivity assay. The class given is functional, organism-based. Summed up:
as §3

Experiment [21] concerns Human immunodeficiency virus 1. Nature of the experiment: Binding affinity to HIV1 ogp140 at by SPR competition study in presence of gp120 MAb b12.

As for `O=S(=O)(/C=C/c1cc(O)c(O)c(O)c1)CS(=O)(=O)/C=C/c1cc(O)c(O)c(O)c1`, the outcome in experiment [1], in [2], in [3], in experiment [4], in experiment [6] and in experiment [7] was Active. Besides, in experiment [21], the outcome was Active. Further, the outcome in experiment [5] was inactive. The EC50 in experiment [8] worked out at 850 nM; in experiment [9], 530 nM; in experiment [10] it was 410 nM; in experiment [11] it was 700 nM; in [12] it was 400 nM; in experiment [13] it was 340 nM. For the same compound, the concentration giving a half-maximal response (EC50) was 190 nM in experiment [14]; 2300 nM in experiment [15]; 190 nM in [16]; 500 nM in experiment [17]; 330 nM in [19]; 1200 nM in experiment [20]. For the same compound, in [18], the IC50 came to 170000 nM.

For the origin of these results see ChEMBL document CHEMBL1143850, “Direct inactivation of human immunodeficiency virus type 1 by a novel small-molecule entry inhibitor, DCM205” (Antimicrob Agents Chemother, 2007).
